rCAG binder – binders of r(CAG) RNA repeats, primary screen, biochemical, fluorescence | r(CAG) RNA repeat, TO-PRO-1 dye displacement fluorescence | inhibition, % at 3 µM | 1.3% of 370,000 active | AID 651821, 2012;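 active = inhibition above the plate cutoff, the mean of all test compounds on that plate plus 3 SD, cut at about 35% in these data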;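 note: 0% = DMSO alone and 100% = 100 µM mitoxantrone as full dye displacement; higher means more dye released from RNA so lower well fluorescence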
NR2E3 ag-1 – inhibitors of NR2E3-RetCOR corepressor binding, primary screen, NR2E3 agonist project, biochemical, TR-FRET, GST-NR2E3, biotin-RetCOR; Photoreceptor-specific nuclear receptor (Homo sapiens), Q9Y5X4; inhibition of corepressor binding, % at 4.78 µM; 0.12% of 320,000 active; 1536-well; AID 2300, 2010;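 active = percent inhibition above the cutoff of mean plus 3 SD of all tested compounds, set per screening campaign, cut at about 20% in these data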;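 note: 0% = DMSO wells and 100% = biotin wells as full block of FRET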
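System: GST-tagged NR2E3 plus biotinylated RetCOR corepressor; Amount: 1.35 nM GST-tagged NR2E3 final; Dosing: single nominal compound dose of 4.8 µM; Schedule: 5 h incubation at 4 °C; Technique: TR-FRET with europium anti-GST and streptavidin-D2, 340 nm excitation; Controls: biotin wells as high control, 0.6% DMSO wells as low control.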
Rev-erbA mod – modulators of Rev-erb alpha DNA binding, primary screen, biochemical, FITC-DNA, fluorescence polarization, uHTS; 0.79% of 370,000 active; Rev-erbα–FITC-DNA binding, 90 min; activity, % at 10 µM;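 active = activity above about 14%, limit read from the data; passing the limit was not always enough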;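 note: 0% = DMSO wells with 35 nM protein and 100% = DMSO wells with 750 nM protein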
Target sequence (P20393 whole entry, looked up): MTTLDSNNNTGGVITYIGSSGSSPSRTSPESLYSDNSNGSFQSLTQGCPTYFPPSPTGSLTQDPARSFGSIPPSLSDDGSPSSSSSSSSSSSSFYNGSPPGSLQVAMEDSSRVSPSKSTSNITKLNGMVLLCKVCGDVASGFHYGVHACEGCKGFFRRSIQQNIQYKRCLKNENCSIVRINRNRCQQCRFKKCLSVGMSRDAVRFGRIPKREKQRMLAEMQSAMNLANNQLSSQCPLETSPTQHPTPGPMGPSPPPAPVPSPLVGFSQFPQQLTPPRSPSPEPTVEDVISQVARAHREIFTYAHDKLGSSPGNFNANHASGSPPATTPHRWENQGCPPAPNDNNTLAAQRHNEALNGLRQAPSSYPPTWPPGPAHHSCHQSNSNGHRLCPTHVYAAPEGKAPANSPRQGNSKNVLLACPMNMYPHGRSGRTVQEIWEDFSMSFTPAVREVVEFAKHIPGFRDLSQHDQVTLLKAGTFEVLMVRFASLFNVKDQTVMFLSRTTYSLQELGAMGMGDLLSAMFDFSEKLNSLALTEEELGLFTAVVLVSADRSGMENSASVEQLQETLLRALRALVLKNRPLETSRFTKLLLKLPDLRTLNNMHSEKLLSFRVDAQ
NR2E3 ag-2 – NR2E3 agonists in two-hybrid cells, primary screen, cell-based, luminescence, CHO-S, Gal4-NCOR/VP16-NR2E3; Photoreceptor-specific nuclear receptor (Homo sapiens), Q9Y5X4; luciferase; inhibition of corepressor binding, % at 3.98 µM; 0.35% of 360,000 active; AID 602229, 2012;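 active = inhibition above the mean of all tested compounds plus 3 SD, cut at about 70% in these data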;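 note: 0% = DMSO with NR2E3 transfected cells and 100% = cells lacking NR2E3 construct; higher means lower luciferase signal from less NR2E3 corepressor binding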
PG9 Ab binder – binders of HIV-1 gp120 antibody PG9, primary screen, biochemical, TR-FRET; TR-FRET gp120-PG9 antibody binding; inhibition, % at 6.7 µM; 0.43% of 360,000 active; AID 624416, 2012; in the data active = inhibition above about 8.5%
rCAG binder conf – small molecules binding CAG repeat RNA – biochemical, fluorescence, confirmation. shares compounds with rCAG binder. AID 652065, 2013. 70% of 4,300 active. r(CAG) RNA repeat, TO-PRO-1 dye displacement fluorescence. inhibition, % at 3 µM;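 active = inhibition above a per-plate cutoff, the mean inhibition of sample wells plus 3 SD, cut at about 35% in these data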;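 note: loss of TO-PRO-1 fluorescence as compound displaces dye from 1x1 AA loop RNA; 0% = DMSO only wells and 100% = 100 µM mitoxantrone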
dCAG dye counter – displacement of TO-PRO-1 from CAG DNA duplex, counter-screen for rCAG RNA repeat binder project, biochemical, fluorescence, TO-PRO-1 dye, d(CAG) DNA oligo | shares compounds with rCAG binder | d(CAG) DNA oligo TO-PRO-1 dye displacement | inhibition, % at 3 µM | 94% of 4,300 active;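 active = inhibition above its plate's cutoff, the mean test-well inhibition plus 3 SD, cut at about 4.8% in these data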;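 note: 0% = DNA dye mix with DMSO and 100% = 100 µM mitoxantrone; hits displace the dye from DNA and so lower well fluorescence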
NR1D1 mod conf – modulators of Rev-erb alpha DNA binding, confirmation, biochemical, FITC-DNA, fluorescence polarization, single point; AID 1259319, 2017; activation, % at 25 µM; 90 min; shares compounds with Rev-erbA mod; 61% of 3,000 active;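 active = activation at or above a set limit, or at least 3 SD above the negative control mean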;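 note: 0% = 35 nM protein with DMSO and 100% = 750 nM protein high control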
RORg DNA counter – modulation of RORgamma DNA binding, dose response, counter-screen for Rev-erb alpha modulator project, biochemical, fluorescence polarization, FITC-DNA; purified RORgamma protein-FITC-DNA binding; IC50, µM; shares compounds with Rev-erbA mod; 8% of 910 active;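 active = Compounds whose fitted half-maximal concentration for disrupting protein-DNA binding is below 10 micromolar; the record names Rev-erb in its text, so the target is in doubt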
Numbers without * were called inactive. Only some compounds are listed: those with a hit (about 2.6% of all), similar ones and a draw of the others.

What do the screens show for `Cc1cccc(NC(=O)COC(=O)c2cc(C)n(C3CC3)c2C)c1`?
rCAG binder: 11; NR2E3 ag-1: 3; Rev-erbA mod: 1; NR2E3 ag-2: -21; PG9 Ab binder: 0

What do the screens show for `O=C1CC(=O)N(Cc2ccccc2)C(=O)N1`?
rCAG binder: 4; Rev-erbA mod: -7; NR2E3 ag-2: -7; PG9 Ab binder: -1

Results for CCCCCn1c(=O)c(C(=O)Nc2ccccc2Cl)c(O)c2ccccc21 ?
rCAG binder: -3; NR2E3 ag-1: 0; Rev-erbA mod: 76*; NR2E3 ag-2: -20; PG9 Ab binder: -1; NR1D1 mod conf: 33*; RORg DNA counter: inactive

What do the screens show for `O=P(NS(=O)(=O)c1ccc(Br)cc1)(Oc1ccccc1)Oc1ccccc1`?
rCAG binder: 73*; NR2E3 ag-1: 4; Rev-erbA mod: 3; NR2E3 ag-2: 19; PG9 Ab binder: -2; rCAG binder conf: 63*; dCAG dye counter: 25*

Results for C[C@]12CCC(=O)C=C1C=CC1C2CC[C@@]2(C)C1CC[C@@]2(O)CCC(=O)O (some centres undefined) ?
Rev-erbA mod: 0

How did COc1ccc2c(c1)[C@]13CCCC[C@H]1[C@H](C2)N(C)CC3 do in these assays?
Rev-erbA mod: 3

How did O=P(NS(=O)(=O)c1ccccc1)(Oc1ccccc1)Oc1ccccc1 do in these assays?
rCAG binder: 30; NR2E3 ag-1: -1; Rev-erbA mod: 1; NR2E3 ag-2: -6; PG9 Ab binder: -2

What do the screens show for `CCc1ccc(N2C(=O)NC(=O)/C(=C/c3cccn3CCOc3ccc(C)cc3)C2=O)cc1`?
rCAG binder: 10; NR2E3 ag-1: -6; Rev-erbA mod: 0; NR2E3 ag-2: -42; PG9 Ab binder: 0

What do the screens show for `Cc1cc(Br)ccc1N1C(=O)CC(=O)NC1=O`?
rCAG binder: 40*; NR2E3 ag-1: -2; Rev-erbA mod: -6; NR2E3 ag-2: -30; PG9 Ab binder: -4; rCAG binder conf: 4; dCAG dye counter: 3

What do the screens show for `COc1ccc(Cn2c(O)c(/C=N/NC(=O)c3ccccc3O)c(=O)[nH]c2=O)cc1`?
rCAG binder: 91*; NR2E3 ag-1: -2; Rev-erbA mod: -5; NR2E3 ag-2: -45; PG9 Ab binder: -3; rCAG binder conf: 76*; dCAG dye counter: 37*

How did COc1ccc(N2C(=O)NC(=O)/C(=C\c3ccc([N+](=O)[O-])s3)C2=O)cc1 do in these assays?
rCAG binder: 76*; NR2E3 ag-1: 1; Rev-erbA mod: -9; NR2E3 ag-2: -4; PG9 Ab binder: -4; rCAG binder conf: 54*; dCAG dye counter: 21*

What do the screens show for `Cc1ccc(C)c(NP(=O)(Oc2ccccc2)Oc2ccccc2)c1`?
rCAG binder: -5; NR2E3 ag-1: 4; Rev-erbA mod: 4; NR2E3 ag-2: 32; PG9 Ab binder: 2

Results for CC(C)(N)Cc1ccccc1 ?
Rev-erbA mod: 1

Results for O=C1CC(=O)N(Cc2ccccc2)C(=O)N1Cc1ccccc1 ?
rCAG binder: 46*; Rev-erbA mod: 16; NR2E3 ag-2: 12; PG9 Ab binder: -1; rCAG binder conf: 9; dCAG dye counter: 6.3*

How did C=C(C)c1cccc(C(C)(C)NC(=O)NC2CN3CCC2CC3)c1 (centres undefined) do in these assays?
rCAG binder: 1; NR2E3 ag-1: -1; Rev-erbA mod: 38*; NR2E3 ag-2: -6; PG9 Ab binder: 0; NR1D1 mod conf: 46*

What do the screens show for `Cc1cccc(OCCn2cccc2/C=C2/C(=O)NC(=O)N(Cc3ccco3)C2=O)c1`?
rCAG binder: 35*; NR2E3 ag-1: 0; Rev-erbA mod: -3; NR2E3 ag-2: -6; PG9 Ab binder: 0; rCAG binder conf: 11; dCAG dye counter: 7.7*

How did COc1ccc(Cn2c(O)c(/C=N/NC(=O)c3ccccc3)c(=O)[nH]c2=O)cc1 do in these assays?
rCAG binder: 30; NR2E3 ag-1: 3; Rev-erbA mod: 0; NR2E3 ag-2: -87; PG9 Ab binder: -6

What do the screens show for `CC(C)CCn1c(=O)c(C(=O)Nc2ccccc2S(N)(=O)=O)c(O)c2ccccc21`?
rCAG binder: 13; NR2E3 ag-1: -1; Rev-erbA mod: 29*; NR2E3 ag-2: -31; PG9 Ab binder: 8; NR1D1 mod conf: 21*

What do the screens show for `O=C1CC2OCC=C3CN4CC[C@]56c7ccccc7N1C5[C@H]2[C@H]3CC46` (some centres undefined)?
Rev-erbA mod: -4

Results for O=c1[nH]c(=S)[nH]c(O)c1N=Nc1ccc(S(=O)(=O)N2CCc3ccccc32)cc1 ?
rCAG binder: 64*; NR2E3 ag-1: 3; Rev-erbA mod: 5; NR2E3 ag-2: -2; PG9 Ab binder: -9; rCAG binder conf: 49*; dCAG dye counter: 19*

What do the screens show for `O=C1NC(=S)N(c2ccccc2)C(=O)/C1=C/c1ccco1`?
rCAG binder: 89*; NR2E3 ag-1: 0; Rev-erbA mod: -36; NR2E3 ag-2: -21; PG9 Ab binder: -1; rCAG binder conf: 90*; dCAG dye counter: 63*

What do the screens show for `CC(=O)c1ccc2c(c1)C1C(Cl)C(Sc3ccccc3[N+](=O)[O-])CC1C(C(=O)O)N2` (centres undefined)?
rCAG binder: 87*; NR2E3 ag-1: -1; Rev-erbA mod: -24; NR2E3 ag-2: -17; PG9 Ab binder: -6; rCAG binder conf: 95*; dCAG dye counter: 73*

What do the screens show for `CCOC(=O)c1[nH]c2ccc(OC)cc2c1C(SCC(=O)O)c1ccc(C(F)(F)F)cc1` (centres undefined)?
rCAG binder: 56*; NR2E3 ag-1: 1; Rev-erbA mod: 4; NR2E3 ag-2: 12; PG9 Ab binder: 1; rCAG binder conf: 51*; dCAG dye counter: 14*

Bioassay records as filed in PubChem.
